In experiment [1] the target is 5-hydroxytryptamine receptor 2A (Homo sapiens, UniProt P28223). Put plainly: Binding affinity towards human 5-hydroxytryptamine 2A receptor expressed in HEK 293 cells using [3H]ketanserin as radioligand. The experiment is classed as cell-based, HEK293. In outline:
(§1)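 Radioligand binding on human cloned receptors stably expressed in HEK 293 cells; 5-HT2A labelled with [3H]ketanserin, 5-HT2B with [3H]-5-HT. Values are means of at least two determinations, each within 0.2 log unit of the mean.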

Experiment [2] deals with T1, 5-hydroxytryptamine receptor 2C (Homo sapiens, UniProt P28335).
T1 sequence (P28335 whole entry): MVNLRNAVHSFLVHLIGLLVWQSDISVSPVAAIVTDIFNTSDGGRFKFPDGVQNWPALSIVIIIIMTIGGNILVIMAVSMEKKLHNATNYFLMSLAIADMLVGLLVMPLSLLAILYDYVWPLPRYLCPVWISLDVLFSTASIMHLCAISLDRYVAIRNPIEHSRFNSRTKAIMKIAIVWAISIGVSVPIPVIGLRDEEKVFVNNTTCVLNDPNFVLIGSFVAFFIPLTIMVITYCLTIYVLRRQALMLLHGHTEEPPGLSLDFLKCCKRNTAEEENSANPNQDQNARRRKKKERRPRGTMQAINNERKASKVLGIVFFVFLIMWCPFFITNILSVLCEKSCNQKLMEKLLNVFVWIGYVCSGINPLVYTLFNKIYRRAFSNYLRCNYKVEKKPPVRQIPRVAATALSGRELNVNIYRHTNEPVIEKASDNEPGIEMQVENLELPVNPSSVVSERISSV
Put plainly: Binding affinity towards cloned human 5-hydroxytryptamine 2C receptor expressed in HEK 293 cells using [3H]mesulergine as radioligand. The experiment is classed as cell-based, HEK293.

The species named for another experiment is Rattus norvegicus. Put plainly: The dose required to reverse […]- induced hypolocomotion in rat by 50 %. The experiment is classed as functional. The note with it: ip, 0.5 h, read-out: ID50 (the source's name).
Experiment [3] has as its target 5-hydroxytryptamine receptor 2B (Homo sapiens, UniProt P41595). Nature of the experiment: Binding affinity towards cloned human 5-hydroxytryptamine 2B receptor expressed in HEK 293 cells using [3H]5-HT as radioligand. The experiment is classed as cell-based, HEK293. In outline:
as §1

Consider 48 compounds from ChEMBL document CHEMBL1131637, “Novel and selective 5-HT2C/2B receptor antagonists as potential anxiolytic agents: synthesis, quantitative structure-activity relationships, and molecular modeling of substituted 1-(3-pyridylcarbamoyl)indolines” (J Med Chem, 1998).

The term Ki denotes a dissociation constant, usually derived from enzyme kinetics or from competition with a known ligand. Higher therefore signals weaker binding.

Chain of 5-hydroxytryptamine receptor 2A (P28223 whole entry): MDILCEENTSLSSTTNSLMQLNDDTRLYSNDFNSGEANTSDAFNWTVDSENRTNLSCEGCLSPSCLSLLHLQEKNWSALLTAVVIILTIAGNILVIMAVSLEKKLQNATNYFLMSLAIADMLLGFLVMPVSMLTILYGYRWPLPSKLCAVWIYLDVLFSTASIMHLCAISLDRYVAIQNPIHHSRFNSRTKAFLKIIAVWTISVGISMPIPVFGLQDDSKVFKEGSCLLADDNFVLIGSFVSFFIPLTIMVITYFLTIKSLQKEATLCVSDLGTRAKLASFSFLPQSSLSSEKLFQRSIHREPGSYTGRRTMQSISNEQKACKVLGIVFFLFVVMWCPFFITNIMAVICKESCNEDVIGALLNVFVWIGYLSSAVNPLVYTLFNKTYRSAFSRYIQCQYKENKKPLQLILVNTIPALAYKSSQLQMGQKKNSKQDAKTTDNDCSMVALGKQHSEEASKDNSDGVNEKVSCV
Chain of 5-hydroxytryptamine receptor 2B (P41595 whole entry): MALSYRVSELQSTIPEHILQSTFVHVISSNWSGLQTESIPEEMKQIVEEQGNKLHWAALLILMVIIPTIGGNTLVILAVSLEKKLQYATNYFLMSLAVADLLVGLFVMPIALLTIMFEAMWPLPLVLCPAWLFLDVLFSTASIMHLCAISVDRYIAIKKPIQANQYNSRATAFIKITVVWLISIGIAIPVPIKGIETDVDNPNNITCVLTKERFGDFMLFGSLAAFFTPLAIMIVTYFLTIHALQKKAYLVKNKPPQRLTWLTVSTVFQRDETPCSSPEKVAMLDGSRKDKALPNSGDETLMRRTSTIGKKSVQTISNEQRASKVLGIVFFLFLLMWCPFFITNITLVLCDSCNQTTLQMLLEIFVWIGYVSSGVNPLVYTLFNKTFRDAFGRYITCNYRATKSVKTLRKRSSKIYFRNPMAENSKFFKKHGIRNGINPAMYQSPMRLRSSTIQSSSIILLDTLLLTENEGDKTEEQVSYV

`O=C(Nc1cccnc1)N1CCc2ccc(C(F)(F)F)cc21`: the values for the Ki in experiment [1] and in experiment [2] were 501 nM and 50.1 nM, respectively.
Consider `CSc1cc2c(cc1I)N(C(=O)Nc1cccnc1)CC2`, for which the Ki in experiment [1] was 501 nM; in experiment [2] it was 2 nM. Besides, the ED50 in the experiment filed under Rattus norvegicus amounted to 3.2 mg/kg.
Regarding `CCSc1cc2c(cc1C(F)(F)F)N(C(=O)Nc1cccnc1)CC2`, the Ki in experiment [3] is 10 nM; in experiment [1], 3160 nM; in experiment [2], 3.16 nM. Besides, in the experiment listed under Rattus norvegicus, the ED50 is 4.4 mg/kg.
As for `O=C(Nc1cccnc1)N1CCc2cc(Cl)ccc21`, the results for the inhibition constant (Ki) in experiment [1] and in experiment [2] were 2510 nM and 79.4 nM, respectively.
For `O=C(Nc1cccnc1)N1CCc2cc(OCC3CC3)c(C(F)(F)F)cc21`, in that order: 3980 nM and 20 nM.
The matching figures for `CSc1cc2c(cc1Br)CCN2C(=O)Nc1cccnc1`: 2510 nM and 50.1 nM.
The matching figures for `O=C(Nc1cccnc1)N1CCc2cc(Br)cc([N+](=O)[O-])c21`: 3980 nM and 316 nM.
As to `Cc1cc2c(cc1I)N(C(=O)Nc1cccnc1)CC2`, the figures for the Ki in experiment [1] and in experiment [2] were 63.1 nM and 3.16 nM, respectively.
The matching figures for `O=C(Nc1cccnc1)N1CCc2cc(Cl)c(C(F)(F)F)cc21`: 158 nM and 6.31 nM.
In the case of `O=C(Nc1cccnc1)N1CCc2cc(-c3ccccc3)ccc21`, the Ki in experiment [1] is 5010 nM; in experiment [2], 126 nM.
For `CCCc1cc2c(cc1Cl)N(C(=O)Nc1cccnc1)CC2`, in that order: 1260 nM and 20 nM.
With `CSc1cc2c(cc1OC(F)(F)F)N(C(=O)Nc1cccnc1)CC2`, the Ki in experiment [1] was 3160 nM; in experiment [2] it was 25.1 nM.
The matching figures for `O=C(Nc1cccnc1)N1CCc2cc(Cl)c(Cl)cc21`: 251 nM and 7.94 nM.
As to `CC(C)(C)c1cc2c(cc1Cl)N(C(=O)Nc1cccnc1)CC2`, the Ki in experiment [3] was 158 nM; in experiment [1], 631 nM; in experiment [2], 20 nM.
Regarding `CSc1ccc2c(c1)CCN2C(=O)Nc1cccnc1`, the Ki in experiment [1] is 3980 nM; in experiment [2], 39.8 nM.
For `O=C(Nc1cccnc1)N1CCc2c(Cl)cccc21`, in that order: 3980 nM and 501 nM.
The matching figures for `O=C(Nc1cccnc1)N1CCc2ccc(Cl)cc21`: 794 nM and 50.1 nM.
Regarding `COC(=O)c1cc2c(cc1Cl)N(C(=O)Nc1cccnc1)CC2`, the Ki in experiment [1] is 6310 nM; in experiment [2], 31.6 nM. In addition, in the experiment listed under Rattus norvegicus, the ED50 is 16 mg/kg.
`CC(C)Oc1cc2c(cc1Cl)N(C(=O)Nc1cccnc1)CC2`: the Ki in experiment [1] is more than 6310 nM; in experiment [2], 15.8 nM. Moreover, the ED50 in the experiment filed under Rattus norvegicus came out at 4 mg/kg.
Take `O=C(Nc1cccnc1)N1CCc2cc(-c3ccccc3)c(Cl)cc21`: the Ki was 3980 nM in experiment [1] and 126 nM in experiment [2].
Turning to `CC(C)c1ccc2c(c1)CCN2C(=O)Nc1cccnc1`, the Ki in experiment [1] was 2000 nM; in experiment [2], 79.4 nM.
The matching figures for `CC(C)Sc1cc2c(cc1C(F)(F)F)N(C(=O)Nc1cccnc1)CC2`: 5010 nM and 31.6 nM.
For `CN(C)c1ccc2c(c1)CCN2C(=O)Nc1cccnc1`, in that order: more than 6310 nM and 316 nM.
With `Cc1ccc2c(c1)CCN2C(=O)Nc1cccnc1`, the inhibition constant (Ki) in experiment [1] was 5010 nM; in experiment [2] it was 158 nM.
For `O=C(Nc1cccnc1)N1CCc2ccc(Cl)c(Cl)c21`, in that order: 5010 nM and 794 nM.
For the compound `CC(C)Oc1cc2c(cc1C(F)(F)F)N(C(=O)Nc1cccnc1)CC2`, the inhibitory constant (Ki) in experiment [3] was 3.98 nM; in experiment [1], 1580 nM; in experiment [2] it was 3.16 nM. The ED50 in the experiment listed under Rattus norvegicus amounted to 1.4 mg/kg.
As to `COc1cc2c(cc1Br)N(C(=O)Nc1cccnc1)CC2`, the Ki in experiment [1] is 1580 nM; in experiment [2], 12.6 nM. Also, in the experiment filed under Rattus norvegicus, the ED50 was found to be 1.8 mg/kg.
Consider `CSc1c(Cl)cc2c(c1Cl)CCN2C(=O)Nc1cccnc1`, for which the results for the Ki in experiment [1] and in experiment [2] were 63.1 nM and 2.51 nM, respectively.
As for `CCCSc1cc2c(cc1C(F)(F)F)N(C(=O)Nc1cccnc1)CC2`, the Ki in experiment [3] was 15.8 nM; in experiment [1] it was more than 6310 nM; in experiment [2], 6.31 nM.
On to `COc1cc2c(cc1C(F)(F)C(F)(F)F)N(C(=O)Nc1cccnc1)CC2`, for which the inhibition constant (Ki) in experiment [1] was 3980 nM; in experiment [2] it was 12.6 nM.
With `O=C(Nc1cccnc1)N1CCc2cc([N+](=O)[O-])ccc21`, the Ki in experiment [1] was more than 6310 nM; in experiment [2] it was 316 nM.
For `Cc1ccc2c(c1I)CCN2C(=O)Nc1cccnc1`, the Ki in experiment [1] is 2510 nM; in experiment [2] it was 25.1 nM.
Compound `O=C(Nc1cccnc1)N1CCc2ccccc21` gave a Ki in experiment [2] of 1260 nM.
As to `Cc1ccc2c(c1Br)CCN2C(=O)Nc1cccnc1`, the results for the Ki in experiment [1] and in experiment [2] were 126 nM and 7.94 nM, respectively.
The matching figures for `Cc1c(Cl)cc2c(c1Cl)CCN2C(=O)Nc1cccnc1`: 31.6 nM and 3.98 nM.
In the case of `CSc1cc2c(cc1C#N)N(C(=O)Nc1cccnc1)CC2`, the inhibition constant Ki in experiment [1] was 2510 nM; in experiment [2] it was 15.8 nM.
The matching figures for `O=C(Nc1cccnc1)N1CCc2cc(C(F)(F)F)ccc21`: 1260 nM and 31.6 nM.
For `CSc1ccc2c(c1Cl)CCN2C(=O)Nc1cccnc1`, in that order: 5010 nM and 63.1 nM.
The matching figures for `CC(=O)c1cc2c(cc1C(F)(F)F)N(C(=O)Nc1cccnc1)CC2`: 3160 nM and 50.1 nM.
Turning to `CC(C)c1cc2c(cc1Cl)N(C(=O)Nc1cccnc1)CC2`, the Ki in experiment [1] is 2000 nM; in experiment [2] it was 20 nM.
For `CCc1cc2c(cc1Cl)N(C(=O)Nc1cccnc1)CC2`, in that order: 398 nM and 5.01 nM.
For `Cc1cc2c(cc1Br)N(C(=O)Nc1cccnc1)CC2`, in that order: 63.1 nM and 3.98 nM.
The matching figures for `O=C(Nc1cccnc1)N1CCc2cc(I)c(Cl)cc21`: 100 nM and 3.16 nM.
Turning to `CSc1cc2c(cc1C(F)(F)C(F)(F)F)N(C(=O)Nc1cccnc1)CC2`, the Ki is 31.6 nM in experiment [3], 2510 nM in experiment [1] and 3.98 nM in experiment [2]. In addition, the ED50 in the experiment listed under Rattus norvegicus turned out to be 5 mg/kg.
Consider `Cc1cc2c(cc1Cl)CCN2C(=O)Nc1cccnc1`, for which the Ki in experiment [1] was 398 nM; in experiment [2] it was 10 nM.
In the case of `CCOc1cc2c(cc1Cl)N(C(=O)Nc1cccnc1)CC2`, the Ki in experiment [1] was 3980 nM; in experiment [2], 25.1 nM. In the experiment listed under Rattus norvegicus, the ED50 stood at 3.4 mg/kg.
For the compound `CC(C)c1cc2c(cc1C(F)(F)F)N(C(=O)Nc1cccnc1)CC2`, the values for the inhibition constant (Ki) in experiment [1] and in experiment [2] were more than 6310 nM and 25.1 nM, respectively.
For `CC(C)(C)c1ccc2c(c1Cl)CCN2C(=O)Nc1cccnc1`, in that order: 631 nM and 39.8 nM.
